Results on six molecules are retold here after ChEMBL document CHEMBL4330181, “Cytosine-Based TET Enzyme Inhibitors” (ACS Med Chem Lett, 2019).

Calls of active or inactive are those of the source. The rule behind the calls is not given here.

For test [1], the target named is Methylcytosine dioxygenase TET1 (Homo sapiens) (UniProt Q8NFU7). The experiment in a line: Inhibition of recombinant human N-terminal FLAG-tagged TET1 (1418 to 2136 residues) expressed in baculovirus infected sf9 cells assessed as reduction in oxidation of methylated dsDNA at 100 uM after 2 hrs by chemiluminescence assay relative to control. In outline:
(§1)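 ELISA of oxidation of methylated double-stranded DNA by recombinant human TET1 or TET2, inhibitor tested at 100 μM. N = 3, mean ± SEM; two-way ANOVA.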

Test [2] has as its target Methylcytosine dioxygenase TET2 (Homo sapiens) (UniProt Q6N021). The experiment in a line: Inhibition of recombinant human C-terminal His/N-terminal FLAG-tagged TET2 (1129 to 2002 residues) expressed in baculovirus infected sf9 cells assessed as reduction in oxidation of methylated dsDNA at 100 uM after 2 hrs by chemiluminescence assay relative to control. In outline: as §1

A further test is filed under the species Mus musculus. Nature of the test: Inhibition of TET in mouse HT22 cells assessed as reduction in global DNA 5-hmc level at 10 uM after 24 hrs by spectrophotometric method. The format is cell-based. In outline: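 HT-22 immortalized mouse hippocampal neurons dosed at 10 μM in 1% DMSO for 24 h, then lysed; DNA extracted and 5hmC detected with a 5hmC-specific antibody, colorimetric read-out giving percent 5hmC of all cytosine species. Vehicle control; N = 6 biological replicates per group, mean ± SEM, one-way ANOVA.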

The target in test [3] is DNA (cytosine-5)-methyltransferase 3A (Homo sapiens) (UniProt Q9Y6K1). The experiment in a line: Inhibition of DNMT3A (unknown origin) at 500 uM.
Sequence of DNA (cytosine-5)-methyltransferase 3A (Homo sapiens) (Q9Y6K1 whole entry, looked up): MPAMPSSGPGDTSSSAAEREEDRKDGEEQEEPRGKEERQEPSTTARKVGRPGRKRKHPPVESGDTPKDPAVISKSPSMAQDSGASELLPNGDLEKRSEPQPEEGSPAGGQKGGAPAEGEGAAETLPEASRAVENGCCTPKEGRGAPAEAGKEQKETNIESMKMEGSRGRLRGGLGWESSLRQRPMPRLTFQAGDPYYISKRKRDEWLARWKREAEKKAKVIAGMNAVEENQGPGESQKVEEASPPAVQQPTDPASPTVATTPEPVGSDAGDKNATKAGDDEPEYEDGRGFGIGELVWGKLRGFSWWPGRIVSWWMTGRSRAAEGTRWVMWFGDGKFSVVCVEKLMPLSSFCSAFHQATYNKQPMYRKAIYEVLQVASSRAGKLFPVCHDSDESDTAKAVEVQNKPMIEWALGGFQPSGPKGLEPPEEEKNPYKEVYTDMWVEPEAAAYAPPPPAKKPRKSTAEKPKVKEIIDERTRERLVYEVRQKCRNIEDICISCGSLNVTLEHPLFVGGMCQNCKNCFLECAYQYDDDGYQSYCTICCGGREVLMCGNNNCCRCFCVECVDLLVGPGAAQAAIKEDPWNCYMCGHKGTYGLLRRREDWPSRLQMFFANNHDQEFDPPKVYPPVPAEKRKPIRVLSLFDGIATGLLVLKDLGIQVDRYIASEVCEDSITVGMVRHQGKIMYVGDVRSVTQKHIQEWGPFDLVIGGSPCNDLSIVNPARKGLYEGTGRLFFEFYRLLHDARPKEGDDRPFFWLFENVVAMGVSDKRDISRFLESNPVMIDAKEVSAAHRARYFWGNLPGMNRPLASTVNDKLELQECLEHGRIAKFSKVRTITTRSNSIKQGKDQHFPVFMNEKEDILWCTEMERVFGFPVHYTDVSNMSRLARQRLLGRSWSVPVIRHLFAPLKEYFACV

Sequence of Methylcytosine dioxygenase TET1 (Homo sapiens) (Q8NFU7 whole entry, the tested form may be a part): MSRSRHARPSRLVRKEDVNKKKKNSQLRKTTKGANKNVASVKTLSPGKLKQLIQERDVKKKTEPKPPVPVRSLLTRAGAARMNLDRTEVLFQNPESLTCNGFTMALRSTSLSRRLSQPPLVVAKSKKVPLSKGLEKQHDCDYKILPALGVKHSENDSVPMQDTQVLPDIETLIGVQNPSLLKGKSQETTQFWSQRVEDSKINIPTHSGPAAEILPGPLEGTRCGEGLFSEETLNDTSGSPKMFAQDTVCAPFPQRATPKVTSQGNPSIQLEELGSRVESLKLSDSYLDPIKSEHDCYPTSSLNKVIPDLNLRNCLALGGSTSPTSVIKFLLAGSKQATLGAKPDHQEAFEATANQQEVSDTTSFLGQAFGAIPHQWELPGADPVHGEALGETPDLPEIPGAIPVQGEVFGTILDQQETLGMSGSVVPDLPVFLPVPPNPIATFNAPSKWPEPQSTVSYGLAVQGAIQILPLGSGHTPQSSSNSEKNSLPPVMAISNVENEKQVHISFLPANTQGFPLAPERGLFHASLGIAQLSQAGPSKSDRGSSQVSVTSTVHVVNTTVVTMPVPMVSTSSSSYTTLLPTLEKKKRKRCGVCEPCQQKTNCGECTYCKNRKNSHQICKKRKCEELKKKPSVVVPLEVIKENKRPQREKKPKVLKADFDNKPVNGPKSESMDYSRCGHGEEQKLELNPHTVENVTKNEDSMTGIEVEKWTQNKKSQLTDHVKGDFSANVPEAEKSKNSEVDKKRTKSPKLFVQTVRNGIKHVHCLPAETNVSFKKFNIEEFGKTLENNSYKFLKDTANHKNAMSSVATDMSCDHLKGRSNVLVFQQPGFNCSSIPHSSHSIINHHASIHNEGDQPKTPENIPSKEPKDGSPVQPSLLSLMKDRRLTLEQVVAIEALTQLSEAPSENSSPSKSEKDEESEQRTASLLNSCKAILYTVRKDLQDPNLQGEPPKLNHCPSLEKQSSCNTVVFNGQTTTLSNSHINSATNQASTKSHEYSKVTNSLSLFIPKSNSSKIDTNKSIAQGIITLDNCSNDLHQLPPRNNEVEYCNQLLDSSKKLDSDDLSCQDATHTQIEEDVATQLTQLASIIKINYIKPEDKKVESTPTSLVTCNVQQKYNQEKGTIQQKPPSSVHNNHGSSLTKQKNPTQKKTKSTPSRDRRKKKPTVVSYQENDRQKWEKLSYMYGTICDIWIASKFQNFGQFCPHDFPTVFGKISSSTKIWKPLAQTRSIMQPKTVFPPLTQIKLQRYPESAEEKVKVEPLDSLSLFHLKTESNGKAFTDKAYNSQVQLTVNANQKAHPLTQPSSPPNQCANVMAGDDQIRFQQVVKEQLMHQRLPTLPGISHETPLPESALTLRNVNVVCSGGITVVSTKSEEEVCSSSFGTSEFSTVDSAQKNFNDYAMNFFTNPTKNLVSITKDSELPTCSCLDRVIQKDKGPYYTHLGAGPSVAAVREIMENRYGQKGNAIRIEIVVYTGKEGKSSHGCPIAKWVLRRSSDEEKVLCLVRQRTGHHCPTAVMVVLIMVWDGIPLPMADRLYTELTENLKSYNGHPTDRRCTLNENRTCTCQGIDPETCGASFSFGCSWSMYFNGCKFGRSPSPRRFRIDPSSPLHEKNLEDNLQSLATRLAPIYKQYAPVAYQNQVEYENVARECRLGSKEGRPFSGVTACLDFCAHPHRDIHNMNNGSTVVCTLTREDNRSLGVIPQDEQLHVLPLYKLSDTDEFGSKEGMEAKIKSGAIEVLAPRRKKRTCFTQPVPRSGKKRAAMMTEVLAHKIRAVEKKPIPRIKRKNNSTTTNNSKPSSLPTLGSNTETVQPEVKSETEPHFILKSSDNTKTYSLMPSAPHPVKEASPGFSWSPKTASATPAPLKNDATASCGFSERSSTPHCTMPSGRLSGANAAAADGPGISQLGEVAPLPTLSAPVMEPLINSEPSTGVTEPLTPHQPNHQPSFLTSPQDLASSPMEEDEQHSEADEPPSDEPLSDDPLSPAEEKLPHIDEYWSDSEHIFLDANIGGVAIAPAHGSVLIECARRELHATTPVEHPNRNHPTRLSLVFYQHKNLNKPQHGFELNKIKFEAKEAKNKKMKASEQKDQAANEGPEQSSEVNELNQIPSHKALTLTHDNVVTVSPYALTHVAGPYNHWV

For orientation: inhibition means the percentage by which the read-out fell short of the control. Regarding `Nc1ccn(-c2ccccc2)c(=O)n1`, the inhibition result in test [1] and in test [2] was “inactive” in each case.
Turning to `Nc1nc(=O)n(-c2ccccc2)cc1C(F)(F)F`, the inhibition result in test [1] and in test [2] was “inactive” each time.
For the molecule `Nc1nc(=O)n(-c2cccc(-c3ccccc3)c2)cc1Cl`, the inhibition result (in test [1]; in the test filed under Mus musculus) was “Active” throughout. For the same molecule, the inhibition result in test [3] is “inactive”.
`Nc1nc(=O)n(-c2ccccc2-c2ccccc2)cc1Cl`: the inhibition result in test [1] and in test [2] was “inactive” in each case.
As for `Nc1nc(=O)n(-c2ccccc2)cc1Cl`, the inhibition in test [1] was determined as 57%; in test [2], 43%. Also, the inhibition result in the test listed under Mus musculus was “inactive”.
With `Nc1nc(=O)n(-c2ccc(-c3ccccc3)cc2)cc1Cl`, the inhibition result in test [1] and in test [2] was “inactive” each time.
